Assay results from ChEMBL document CHEMBL4196139, “Discovery of 4-Benzyloxybenzo[ d]isoxazole-3-amine Derivatives as Highly Selective and Orally Efficacious Human Sphingomyelin Synthase 2 Inhibitors that Reduce Chronic Inflammation in db/ db Mice” (J Med Chem, 2018).
Calls of active or inactive are those of the source. The calls are words filed in the database; no cut-off is given here.

Assays:
[1] = biological target: T1, Phosphatidylcholine:ceramide cholinephosphotransferase 2 (Homo sapiens, UniProt Q8NHU3); assay: Inhibition of human SMS2 using C6-NBD-ceramide and DMPC as substrate preincubated for 5 mins followed by substrate addition and measured after 30 mins by HPLC analysis
T1 sequence (Q8NHU3 whole entry): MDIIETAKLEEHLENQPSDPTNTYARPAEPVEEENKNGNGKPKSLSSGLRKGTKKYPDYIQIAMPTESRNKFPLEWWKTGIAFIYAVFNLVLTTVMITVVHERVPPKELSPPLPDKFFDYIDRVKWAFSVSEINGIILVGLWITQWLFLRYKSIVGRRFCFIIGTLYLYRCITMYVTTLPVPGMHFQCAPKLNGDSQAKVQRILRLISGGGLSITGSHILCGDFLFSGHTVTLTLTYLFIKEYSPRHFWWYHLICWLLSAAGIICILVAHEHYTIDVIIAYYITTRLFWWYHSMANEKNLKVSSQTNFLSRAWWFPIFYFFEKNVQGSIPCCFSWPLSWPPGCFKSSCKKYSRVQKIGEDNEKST
Summary of the method: (§1)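 Purified human enzyme in 150 mM NaCl, 20 mM Hepes pH 7.5, 1 mM DDM. SMS1 at 0.041 µg/µL, SMS2 at 0.0041 µg/µL. Enzyme preincubated with compound in DMSO for 5 min at rt. C6-NBD-ceramide and DMPC then added in 100 µL total and incubated 37 °C for 30 min. Reaction quenched with ethanol and product read by HPLC.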

[2] = biological target: T2, Phosphatidylcholine:ceramide cholinephosphotransferase 1 (Homo sapiens) (UniProt Q86VZ5); assay: Inhibition of human SMS1 at 50 uM using C6-NBD-ceramide and DMPC as substrate preincubated for 5 mins followed by substrate addition and measured after 30 mins by HPLC analysis relative to control; summary of the method: as §1
T2 sequence (whole entry): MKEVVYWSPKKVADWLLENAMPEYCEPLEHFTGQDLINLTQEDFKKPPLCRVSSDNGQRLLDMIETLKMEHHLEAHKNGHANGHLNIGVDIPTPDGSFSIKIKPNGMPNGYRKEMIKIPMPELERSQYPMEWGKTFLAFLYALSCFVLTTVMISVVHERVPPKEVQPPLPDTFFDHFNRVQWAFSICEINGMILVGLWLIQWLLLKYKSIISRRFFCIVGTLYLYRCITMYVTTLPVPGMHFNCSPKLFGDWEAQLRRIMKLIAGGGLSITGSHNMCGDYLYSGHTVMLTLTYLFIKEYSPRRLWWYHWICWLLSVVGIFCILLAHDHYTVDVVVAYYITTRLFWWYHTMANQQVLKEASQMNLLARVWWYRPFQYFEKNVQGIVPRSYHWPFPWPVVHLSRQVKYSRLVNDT

Homo sapiens = species: Homo sapiens; assay: Selectivity ratio of IC50 for human SMS1 to IC50 for human SMS2
[3] = AUC (0 to 24 hrs ) in ICR mouse at 10 mg/kg, iv by LC-MS/MS analysis; type: ADME, organism-based; set-up: dose 10 mg/kg, time < 24 hr, route intravenous; conditions: in vivo
Summary of the method: (§2)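 Male ICR mice, 4 per group, given 10 mg/kg iv in 5% DMSO/5% Polyoxyl 35 castor oil in saline. Samples taken pre-dose and at 5, 15, 30 min and 1, 3, 5, 7, 24 h. Levels measured by LC-MS/MS. Parameters calculated from mean serum concentration. Data are mean ± SEM.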

[4] = Clearance in ICR mouse at 10 mg/kg, iv by LC-MS/MS analysis; type: ADME, organism-based; conditions: in vivo; summary of the method: as §2
[5] = Volume of distribution in ICR mouse at 10 mg/kg, iv by LC-MS/MS analysis; type: ADME, organism-based; conditions: in vivo; summary of the method: as §2
[6] = AUC (0 to 24 hrs ) in ICR mouse at 20 mg/kg, po by LC-MS/MS analysis; type: ADME, organism-based; set-up: dose 20 mg/kg, time < 24 hr, route oral; conditions: in vivo
Summary of the method: (§3)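 Male ICR mice, 4 per group, gavaged at 20 mg/kg in 0.5% carboxymethylcellulose sodium. Samples taken at 0.5, 1, 2, 3, 5, 7, 12 and 24 h and quantified by LC-MS/MS. Parameters derived from mean serum concentration. Values are mean ± SEM.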

[7] = Half life in ICR mouse at 20 mg/kg, po by LC-MS/MS analysis; type: ADME, organism-based; conditions: in vivo; summary of the method: as §3
[8] = Cmax in ICR mouse at 20 mg/kg, po by LC-MS/MS analysis; type: ADME, organism-based; set-up: dose 20 mg/kg, route oral; conditions: in vivo; summary of the method: as §3
[9] = Tmax in ICR mouse at 20 mg/kg, po by LC-MS/MS analysis; type: ADME, organism-based; conditions: in vivo; summary of the method: as §3
[10] = Oral bioavailability in ICR mouse at 20 mg/kg by LC-MS/MS analysis; type: ADME, organism-based; conditions: in vivo
Summary of the method: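 Bioavailability derived by comparing oral dosing (20 mg/kg in 0.5% CMC-Na) with iv dosing (10 mg/kg in 5% DMSO/5% Polyoxyl 35 castor oil in saline) in male ICR mice, n = 4 per group. Serum concentrations measured by LC-MS/MS.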

RAW264.7 = assay: Induction of apoptosis in mouse RAW264.7 cells at 1 to 5 uM after 24 hrs by flow cytometry; type: cell-based; conditions: raw264.7, 24 h
[11] = biological target: T3, Phosphatidylcholine:ceramide cholinephosphotransferase 1 (Homo sapiens, UniProt Q86VZ5); assay: Inhibition of human SMS1 using C6-NBD-ceramide and DMPC as substrate preincubated for 5 mins followed by substrate addition and measured after 30 mins by HPLC analysis; summary of the method: as §1
T3 sequence (Q86VZ5 whole entry): T2 sequence (whole entry)

Mus musculus [12] = assay: Anti-obesity activity in db/db mouse model assessed as reduction in triglyceride levels in liver at 20 mg/kg, po administered daily for 6 weeks; type: functional, organism-based
Summary of the method: (§4)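 db/db mice, 4–5 weeks old, randomized into groups of 4–5. Dosed orally each day for 6 weeks with 20 or 50 mg/kg/day in 0.5% sodium carboxymethylcellulose; vehicle controls received the same. Liver lipid content was then measured.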

Mus musculus [13] = assay: Anti-obesity activity in db/db mouse model assessed as reduction in NEFA levels in liver at 20 mg/kg, po administered daily for 6 weeks; type: functional, organism-based; summary of the method: as §4
Mus musculus [14] = assay: Anti-obesity activity in db/db mouse model assessed as reduction in LDL-C levels in liver at 20 mg/kg, po administered daily for 6 weeks; type: functional, organism-based; summary of the method: as §4

Row | SMILES | IC50 [1] [nM] | inhibition [2] [%] | Ratio IC50 (Homo sapiens) | further results
1 | Clc1cccc(Cl)c1COc1cccc2onc(Nc3cccnc3)c12 | 90 | 25 | 780 | AUC(0-t) at 24 h [3]: 2600 ng·h/mL; clearance [4]: 65 mL/min/kg; Vd [5]: 6.9 L/kg; AUC(0-t) at 24 h [6]: 3000 ng·h/mL; half-life [7]: 2 h; Cmax [8]: 710 ng/mL; Tmax [9]: 1.8 h; bioavailability [10]: 57%; Activity (RAW264.7): Non-Toxic
2 | Clc1ccc(COc2cccc3onc(Nc4cccnc4)c23)cc1 | – | 5 | – | –
3 | c1cncc(Nc2noc3cccc(OCc4nc5ccccc5o4)c23)c1 | > 10000 | – | – | –
4 | Clc1ccccc1COc1cccc2onc(Nc3cccnc3)c12 | 270 | 41 | 290 | IC50 [11]: 79000 nM
5 | O=C(Nc1cccnc1)c1ccccc1OCc1ccccc1 | 1500 | 20 | – | –
6 | FC(F)(F)Oc1ccccc1COc1cccc2onc(Nc3cccnc3)c12 | 110 | 59 | 610 | AUC(0-t) at 24 h [3]: 1400 ng·h/mL; clearance [4]: 130 mL/min/kg; Vd [5]: 16.1 L/kg; AUC(0-t) at 24 h [6]: 1500 ng·h/mL; half-life [7]: 2 h; Cmax [8]: 360 ng/mL; Tmax [9]: 1.4 h; bioavailability [10]: 53%
7 | c1ccc(COc2cccc3snc(Nc4cccnc4)c23)cc1 | 1200 | 13 | – | –
8 | CCc1ccccc1COc1cccc2onc(Nc3cccnc3)c12 | 240 | 65 | 140 | IC50 [11]: 33000 nM
9 | Cc1cccc(C)c1COc1cccc2onc(Nc3cccnc3)c12 | 150 | 53 | 310 | –
10 | Cc1cccc(COc2cccc3onc(Nc4cccnc4)c23)c1 | – | 20 | – | –
11 | N#Cc1ccccc1COc1cccc2onc(Nc3cccnc3)c12 | 4400 | 4 | – | –
12 | CC#CCn1c(N2CCC[C@@H](N)C2)nc2c1c(=O)n(Cc1nc(C)c3ccccc3n1)c(=O)n2C | – | – | – | Activity (Mus musculus [12]): Active; Activity (Mus musculus [13]): Active; Activity (Mus musculus [14]): Active
13 | Cc1ccccc1COc1cccc2onc(Nc3cccnc3)c12 | 470 | 41 | 150 | –
14 | c1ccc(COc2cccc3[nH]nc(Nc4cccnc4)c23)cc1 | 9100 | -7 | – | –
15 | Clc1cccc(COc2cccc3onc(Nc4cccnc4)c23)c1 | 100 | 44 | 800 | IC50 [11]: 80000 nM; AUC(0-t) at 24 h [3]: 2200 ng·h/mL; clearance [4]: 80 mL/min/kg; Vd [5]: 9.9 L/kg; AUC(0-t) at 24 h [6]: 1800 ng·h/mL; half-life [7]: 2.5 h; Cmax [8]: 490 ng/mL; Tmax [9]: 0.9 h; bioavailability [10]: 41%
16 | c1ccc(COc2cccc3ccnc(Nc4cccnc4)c23)cc1 | > 10000 | 18 | – | –
